Data published in PubChem BioAssay.
Activity calls are given as the source filed them.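 The calls were made as follows, unless noted: active = viability at or under a set limit in both replicates, limit being median viability minus 3 SD (cut at about 48% in these data, passing the limit was not always enough); inconclusive = at or under the limit in just one replicate; inactive = at or above the limit in both replicates.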

Key:
[1] = HUVEC growth inhibition – cell-based, human, primary screen (AID 575;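 active = viability at or below 30% in both replicate assays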;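 also: 100% = median of untreated cell wells with 0.1% DMSO on each plate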); settings: HUVEC proliferation, CellTiter-Glo luminescence, 72 h; at 10 µM; stronger effect = lower value
Outline: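 system = HUVEC primary cells | amount = 1250 cells/well | buffer or medium = supplemented EBM, 2% fetal bovine serum | dosing = single-point 10 µM, DMSO 0.1% final | times = 72 h compound incubation | detection = CTG luminescence | read-out = % viability relative to median vehicle-well signal on each plate | control set = vehicle and MePR control wells | format = collagen-coated 384-well format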

[2] = growth inhibitors of H69AR lung tumor, primary screen, human, duplicate replicates (AID 580); settings: H69AR lung tumor cells viability, ATP luminescence, 72 h; at 10 µM; stronger effect = lower value;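 also: 100% = mean luminescence of untreated wells and 0% = no signal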
[3] = reversal of MRP1-mediated doxorubicin resistance, pilot screen, H69AR cells, doxorubicin co-treatment (AID 601;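 active = viability loss from added drug above about 55%, and viability with drug at most 40%, in both replicates, limit read from the data, passing the limit was not always enough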); settings: CellTiter-Glo, 72 h, at 10 µM; for differential viability (reversal): stronger effect = higher value
[4] = 384-well plate pilot, post-Golgi transport modulator project, inhibition of yeast transport mutant growth (AID 636; in the data active = inhibition above about 31%); settings: absorbance 615 nm, about 18 h, stronger effect = higher value
[5] = growth suppression of yeast trafficking mutant, preliminary HTS, modulators of trafficking downstream of Golgi apparatus project, 1536-format plate, OD 615 nm (AID 637; in the data active = inhibition above about 30%); settings: yeast transport mutant growth, absorbance 615 nm, 18 h; stronger effect = higher value
[6] = H69AR cells + 2 uM doxorubicin, measured here: viability with 2 uM doxorubicin, stronger effect = lower value
[7] = H69AR cells, compound alone cytotoxicity

| Compound | viability [1] | viability [2] | differential viability (reversal) ([3]; H69AR cells + 2 uM doxorubicin) | viability [3, 6] | viability [3, 7] | inhibition [4] | inhibition [5] |
| --- | --- | --- | --- | --- | --- | --- | --- |
| O=C(Nc1cc(C(F)(F)F)ccc1Cl)c1cc(C2CC2)on1 | 96.4% (inactive) | 91% (inactive) | 3.55% (inactive) | 87.4% | 91% | -3.82% (inactive) | 0.63% (inactive) |
| CC1(C)C2CCC1(CS(=O)(=O)NCc1ccc(C(=O)O)cc1)C(=O)C2 (centres undefined) | 103% (inactive) | 108% (inactive) | 23.7% (inactive) | 84.2% | 108% | -0.39% (inactive) | 3.33% (inactive) |
| O=C(Cc1ccccc1)Nc1nnc(-c2cccs2)s1 | 96.8% (inactive) | 61.1% (inactive) | -6.04% (inactive) | 67.1% | 61.1% | -2.99% (inactive) | 3.02% (inactive) |
| CCCOc1ccc(N2C(=O)CC(NCCCN3CCC(C(N)=O)CC3)C2=O)cc1 (centres undefined) | 121% (inactive) | 88.6% (inactive) | -3.32% (inactive) | 91.9% | 88.6% | -1.97% (inactive) | 1.27% (inactive) |
| COc1oc(-c2ccccc2)nc1C(F)(F)F | 94.3% (inactive) | 109% (inactive) | 9.45% (inactive) | 99.9% | 109% | -3.82% (inactive) | -2.38% (inactive) |
| O=c1ccn(Cc2ccccc2Cl)cc1 | 99.9% (inactive) | 88.2% (inactive) | 9.77% (inactive) | 78.4% | 88.2% | -4.47% (inactive) | -3.33% (inactive) |
| CC(=O)c1cc(-c2ccccc2)n(CC(=O)N2CCN(C3CCCC3)CC2)c1C | 98.7% (inactive) | 80.5% (inactive) | -0.095% (inactive) | 80.6% | 80.5% | -5.58% (inactive) | 0.95% (inactive) |
| COC(=O)COc1ccc(C(=O)OC)cc1 | 92.8% (inactive) | 108% (inactive) | 10.4% (inactive) | 97.4% | 108% | -1.84% (inactive) | -2.38% (inactive) |
| CC1=C(C(N)=O)C(c2ccc(Cl)cc2Cl)n2ncnc2N1 (centres undefined) | 91.8% (inactive) | 101% (inactive) | 16.7% (inactive) | 84.7% | 101% | 0% (inactive) | 6.19% (inactive) |
| Cc1cc(C)c2c(N)c(C(=O)c3ccccc3)oc2n1 | 80.2% (inactive) | 90.4% (inactive) | -1.71% (inactive) | 92.1% | 90.4% | -7.6% (inactive) | 2.22% (inactive) |
| Cn1c(COc2ccccc2)nnc1SCC(=O)Nc1ccc(N2CCOCC2)c(Cl)c1 | 94.4% (inactive) | 94.4% (inactive) | 11.6% (inactive) | 82.8% | 94.4% | -7.37% (inactive) | -0.48% (inactive) |
| CC1CC(C)CN(CCCNC(=O)c2ccc3c(c2)NC(=O)C(N2CCCCC2)S3)C1 (centres undefined) | 88.6% (inactive) | 87.8% (inactive) | 4.94% (inactive) | 82.8% | 87.8% | 2.4% (inactive) | -7.14% (inactive) |
| c1ccc(CC2CCN(Cc3nc(-c4ccccc4)no3)CC2)cc1 | 65.1% (inactive) | 87.9% (inactive) | -4.31% (inactive) | 92.2% | 87.9% | -5.13% (inactive) | 0.95% (inactive) |
| CC(=O)Nc1ccc(S(=O)(=O)N(CC(=O)O)Cc2ccccc2)cc1 | 93.7% (inactive) | 97.7% (inactive) | -6.14% (inactive) | 104% | 97.7% | -2.47% (inactive) | 7.14% (inactive) |
| Cc1csc(OCc2ccc(C#N)cc2)n1 | 98.6% (inactive) | 101% (inactive) | 16.2% (inactive) | 85% | 101% | -5.32% (inactive) | 3.97% (inactive) |
| O=C(CCNC(=O)c1ccc(Br)o1)NC1CCCC1 | 87% (inactive) | 95.1% (inactive) | 16.9% (inactive) | 78.2% | 95.1% | -4.4% (inactive) | 4.29% (inactive) |
| O=C(NC12CC3CC(CC(C3)C1)C2)N1CCN(C(=O)C2CCCO2)CC1 (centres undefined) | 111% (inactive) | 95.6% (inactive) | 11.2% (inactive) | 84.4% | 95.6% | -7.07% (inactive) | 5.24% (inactive) |
| CCCCNC(=O)c1cc(-c2ccc(F)cc2)on1 | 74.1% (inactive) | 81.2% (inactive) | 21.9% (inactive) | 59.2% | 81.2% | -2.5% (inactive) | -1.11% (inactive) |
| CCOC(=O)NC(c1ccccc1)C1CCCCC1=O (centres undefined) | 103% (inactive) | 94.2% (inactive) | 5.88% (inactive) | 88.3% | 94.2% | -3.64% (inactive) | 0.32% (inactive) |

| Compound | viability [1] | viability [2] | differential viability (reversal) ([3]; H69AR cells + 2 uM doxorubicin) | viability [3, 6] | viability [3, 7] | inhibition [4] | inhibition [5] |
| --- | --- | --- | --- | --- | --- | --- | --- |
| CCOc1cc(C)c(C(C)C)cc1S(=O)(=O)N1CCN(C)CC1 | 96.1% (inactive) | 96.2% (inactive) | 2.99% (inactive) | 93.2% | 96.2% | 1.84% (inactive) | -5.71% (inactive) |
| Nc1nc2ccccc2n1/N=C/c1ccc(Br)cc1 | 72.4% (inactive) | 86.8% (inactive) | 4.02% (inactive) | 82.8% | 86.8% | -3.95% (inactive) | 8.57% (inactive) |
| COc1cc(C2C3=C(CC(C)(C)CC3=O)Nc3c2c(=O)[nH]c(=O)n3Cc2ccccc2)ccc1O (centres undefined) | 83.3% (inactive) | 93.7% (inactive) | 4.23% (inactive) | 89.5% | 93.7% | 0.26% (inactive) | 3.33% (inactive) |
| Cc1cccc2c1nc(-c1ccccc1)n1cnnc21 | 92.3% (inactive) | 86.7% (inactive) | -8.59% (inactive) | 95.3% | 86.7% | 1.2% (inactive) | -6.19% (inactive) |
| Nc1nc(-c2ccc(Cl)cc2)nn1C(=O)c1cccnc1 | 98.2% (inactive) | 96.4% (inactive) | 0.94% (inactive) | 95.5% | 96.4% | 0.13% (inactive) | 4.29% (inactive) |
| CCOC(=O)CS(=O)(=O)c1nc(-c2ccccc2)cc(C(F)(F)F)n1 | 5.62% (active) | 1.61% (active) | 0.47% (inactive) | 1.14% | 1.61% | 0.39% (inactive) | -0.63% (inactive) |
| Cc1ccc(S(=O)(=O)NC(C(=O)OCC(=O)NC2CCS(=O)(=O)C2)C(C)C)cc1 (centres undefined) | 98.1% (inactive) | 92.9% (inactive) | 0.03% (inactive) | 92.8% | 92.9% | -1.69% (inactive) | 0.63% (inactive) |
| O=C(c1cccnc1)N1CCN(Cc2ccc3c(c2)OCO3)CC1 | 89.6% (inactive) | 95.8% (inactive) | 14.4% (inactive) | 81.4% | 95.8% | -7.73% (inactive) | 1.75% (inactive) |
| Cc1ccc(S(=O)(=O)NCCCNC(=O)N2CCOCC2)cc1 | 100% (inactive) | 106% (inactive) | 13.5% (inactive) | 92.4% | 106% | -1.05% (inactive) | 3.81% (inactive) |
| COC(=O)c1ccc(CSc2nc3ccccc3c(=O)n2Cc2ccco2)o1 | 81.2% (inactive) | 84.4% (inactive) | -7.85% (inactive) | 92.3% | 84.4% | -4.94% (inactive) | -1.11% (inactive) |
| CS(=O)(=O)N(CC(=O)N1CCN(c2cccc(Cl)c2)CC1)C1CCCCC1 | 80.6% (inactive) | 79.6% (inactive) | -7.54% (inactive) | 87.1% | 79.6% | -4.29% (inactive) | -7.78% (inactive) |
| COc1ccc(C(=O)CSc2nnc(CNc3ccc(C)cc3C)o2)cc1 | 86.8% (inactive) | 82.2% (inactive) | 0.595% (inactive) | 81.6% | 82.2% | -2.76% (inactive) | 1.9% (inactive) |
| COc1ccc(-c2nn3c(-c4cccc(C)c4)nnc3s2)cc1OC | 51.1% (inactive) | 35.2% (active) | -44% (inactive) | 79.2% | 35.2% | -0.4% (inactive) | -4.13% (inactive) |
| COc1ccccc1CC(=O)NCc1ccc2c(c1)OCO2 | 106% (inactive) | 93.5% (inactive) | 9.18% (inactive) | 84.3% | 93.5% | -7.2% (inactive) | 6.19% (inactive) |
| Cc1cc(N2C(=O)C(=O)/C(=C(/O)c3ccc(F)cc3)C2c2ccc(F)cc2)no1 (centres undefined) | 78.3% (inactive) | 91.3% (inactive) | 3.5% (inactive) | 87.8% | 91.3% | -5.47% (inactive) | 5.08% (inactive) |
| COc1cccc(OC)c1C(=O)Nc1ccccc1N1CCCC1 | 91.1% (inactive) | 91.6% (inactive) | 6.71% (inactive) | 84.9% | 91.6% | -1.71% (inactive) | -2.86% (inactive) |
| O=C(CSCc1ccccn1)Nc1ccccc1 | 102% (inactive) | 94.4% (inactive) | 7.96% (inactive) | 86.4% | 94.4% | -5.07% (inactive) | -6.19% (inactive) |
| Cc1nn(Cc2ccccc2)c(C)c1NC(=O)CCC(=O)O | 110% (inactive) | 89.4% (inactive) | -8.23% (inactive) | 97.7% | 89.4% | 3.42% (inactive) | -1.75% (inactive) |
